Legend:
WT LIMK1-NanoLuc = WT LIMK1-NanoLuc (Homo sapiens, UniProt P53667); assay: LIMK1 NanoBRET target engagement assay, WT; type: cell-based; conditions: HEK293T cells, 0.5 μM K-10 tracer, 3 h
Summary of the method: (§1)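 HEK293T cells in Opti-MEM without phenol red with 1% FBS (2x10^5 cells/mL) were transfected with WT or C349A LIMK1-NanoLuc plasmid (1 μg/mL) plus carrier DNA (9 μg/mL) for 20 h at 37 °C/5% CO2. K-10 tracer and test compound (diluted from 1000x DMSO stocks) were added for 3 h at 37 °C. Donor 450 nm and acceptor 610 nm were read after substrate/inhibitor (2 min, RT). Untransfected background was subtracted, mBU calculated, then normalized to DMSO. Triplicate wells.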

C349A LIMK1-NanoLuc = C349A LIMK1-NanoLuc (Homo sapiens, UniProt P53667, C349A); assay: LIMK1 NanoBRET target engagement assay, C349A; type: cell-based; conditions: HEK293T cells, C349A-LIMK1 mutant, 3 h
Summary of the method: as §1

Sequence of WT LIMK1-NanoLuc (P53667 whole entry): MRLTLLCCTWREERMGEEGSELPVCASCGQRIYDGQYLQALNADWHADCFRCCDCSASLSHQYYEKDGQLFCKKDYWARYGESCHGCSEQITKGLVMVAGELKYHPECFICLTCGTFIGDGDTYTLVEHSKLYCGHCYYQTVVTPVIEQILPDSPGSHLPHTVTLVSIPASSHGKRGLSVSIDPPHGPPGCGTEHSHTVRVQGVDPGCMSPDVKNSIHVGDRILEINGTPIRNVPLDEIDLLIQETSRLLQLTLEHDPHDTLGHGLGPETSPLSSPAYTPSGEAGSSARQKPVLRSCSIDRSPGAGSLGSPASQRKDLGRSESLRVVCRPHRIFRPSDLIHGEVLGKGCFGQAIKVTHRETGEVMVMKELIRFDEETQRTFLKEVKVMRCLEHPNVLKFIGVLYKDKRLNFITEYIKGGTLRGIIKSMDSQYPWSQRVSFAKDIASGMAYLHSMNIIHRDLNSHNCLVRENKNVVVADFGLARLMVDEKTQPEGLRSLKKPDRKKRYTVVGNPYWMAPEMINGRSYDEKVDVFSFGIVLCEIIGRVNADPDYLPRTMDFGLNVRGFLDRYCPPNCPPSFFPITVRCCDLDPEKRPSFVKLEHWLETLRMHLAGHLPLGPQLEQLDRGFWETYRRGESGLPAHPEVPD
Sequence of C349A LIMK1-NanoLuc (P53667 whole entry C349A): as the sequence (P53667 whole entry) above, with C349A counted along it

BRET signal (NanoBRET K-10 tracer) (WT LIMK1-NanoLuc): decreased NanoBRET signals
BRET signal (NanoBRET K-10 tracer) (C349A LIMK1-NanoLuc): decreased NanoBRET signals
Structure (SMILES): COc1ccc(N(C(=O)Nc2c(C)cccc2C)c2cc(Nc3ccc(N4CCN(C)CC4)cc3)ncn2)c(OC)c1 [HG-9-91-01]
